We go through 13 molecules from ChEMBL document CHEMBL1148755, “Structural analogues of smoothened intracellular loops as potent inhibitors of Hedgehog pathway and cancer cell growth” (J Med Chem, 2007).

Square brackets hold non-standard residues; d marks the D form. Peptide text beside a SMILES is read from it. * marks the point of attachment. Palmitoyl = CCCCCCCCCCCCCCCC(=O)*; Myristoyl = CCCCCCCCCCCCCC(=O)*; Nle = CCCC[C@H](N)C(=O)O

Broadly, the IC50 is the point on the concentration scale where inhibition reaches its midpoint. A lower IC50 goes with inhibition by little substance.

In this assay the test system is SK-MEL-2. Briefly: Growth inhibition of SK-Mel2 melanoma cells after 48 hrs by MTT assay. The note with it: Homo sapiens, SK-MEL-2, 48 h. It is filed as functional, cell-based, Homo sapiens. In outline: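 Cells seeded at 200-400 per well in DMEM with 10% FBS and left to attach for 24 h. The next day, inhibitor in medium at 2× was added in an equal volume, and cells were incubated 48 h in a CO2 incubator. Reference plates were read at time of addition for T0 density. MTT staining was read as absorbance at 544 nm and compared with untreated control cells.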
Background: Tetrazolium dyes change colour on reduction, which living cells bring about.

Molecule `CCCCCCCCCCCCCCCC(=O)N[C@@H](CC(C)C)C(=O)N[C@H](C(=O)N[C@@H](Cc1ccc(O)cc1)C(=O)N[C@@H](C)C(=O)N[C@@H](Cc1ccc(C(=O)c2ccccc2)cc1)C(=O)N[C@@H](Cc1cnc[nH]1)C(=O)N[C@H](C(=O)N[C@@H](CO)C(=O)N[C@@H](Cc1ccccc1)C(=O)N[C@@H](CCCCN)C(=O)N[C@@H](C)C(=O)N[C@@H](CC(C)C)C(=O)N[C@H](CCSC(=O)CCCC[C@@H]1SC[C@@H]2NC(=O)N[C@@H]21)C(=O)O)[C@@H](C)O)[C@@H](C)O` registered an IC50 of over 15 µM. Under `CCCCCCCCCCCCCCCC(=O)NCCCC[C@H](NC(=O)[C@H](Cc1ccc(O)cc1)NC(=O)[C@H](CO)NC(=O)[C@@H](NC(=O)[C@H](CCCCN)NC(=O)CNC(=O)[C@H](CO)NC(=O)[C@H](CC(C)C)NC(=O)[C@@H]1CCCN1C(=O)[C@H](CCC(N)=O)NC(=O)[C@H](Cc1ccc(O)cc1)NC(=O)[C@@H](NC(=O)[C@@H](NC(=O)CNC(C)=O)[C@@H](C)O)[C@@H](C)O)[C@@H](C)O)C(=O)O` (Ac-GTTYQPLSGKTSYK(Palmitoyl)-OH) stands 2.7 µM; under `CCCCCCCCCCCCCCCC(=O)NCCCC[C@H](NC(=O)[C@H](CCCNC(=N)N)NC(=O)[C@H](CC(C)C)NC(=O)[C@H](CCSC)NC(=O)[C@@H](NC(=O)[C@H](CCC(=O)O)NC(=O)[C@H](CC(N)=O)NC(=O)[C@@H](NC(=O)[C@H](CCCCN)NC(=O)[C@H](CO)NC(=O)[C@H](C)NC(=O)[C@H](C)NC(=O)[C@H](CCCCN)NC(=O)[C@H](CCC(=O)O)NC(=O)[C@H](CO)NC(=O)[C@H](CC(C)C)NC(=O)[C@H](CC(C)C)NC(=O)CNC(=O)[C@@H]1CCCN1C(=O)[C@H](Cc1c[nH]cn1)NC(=O)[C@H](CC(N)=O)NC(=O)[C@H](CO)NC(=O)[C@H](CCCCN)NC(=O)[C@@H](NC(=O)[C@H](CO)NC(=O)[C@H](Cc1ccccc1)NC(=O)[C@H](CC(C)C)NC(C)=O)[C@@H](C)CC)[C@@H](C)CC)[C@@H](C)O)C(=O)O` (Ac-LFSIKSNHPGLLSEKAASKINETMLRK(Palmitoyl)-OH), 0.95 µM; under `CCCCCCCCCCCCCCCC(=O)NCCCC[C@H](NC(=O)[C@H](Cc1ccc(O)cc1)NC(=O)[C@H](CO)NC(=O)[C@@H](NC(=O)[C@H](CCCCN)NC(=O)CNC(=O)[C@H](CO)NC(=O)[C@H](CC(C)C)NC(=O)[C@@H]1CCCN1C(=O)[C@H](CCC(N)=O)NC(=O)[C@H](Cc1ccc(O)cc1)NC(=O)[C@@H](NC(=O)[C@@H](NC(=O)CNC(=O)[C@H](CC(C)C)NC(=O)[C@H](C)NC(=O)[C@H](CCCCN)NC(=O)[C@H](Cc1ccccc1)NC(=O)[C@H](CO)NC(=O)[C@@H](NC(=O)[C@H](Cc1cnc[nH]1)NC(=O)[C@H](Cc1c[nH]c2ccccc12)NC(=O)[C@H](C)NC(=O)[C@H](Cc1ccc(O)cc1)NC(=O)[C@@H](NC(=O)[C@H](CC(C)C)NC(C)=O)[C@@H](C)O)[C@@H](C)O)[C@@H](C)O)[C@@H](C)O)[C@@H](C)O)C(=O)O` (Ac-LTYAWHTSFKALGTTYQPLSGKTSYK(Palmitoyl)-OH), 1 µM. As for `CCCC[C@H](NC(=O)[C@H](CCCNC(=N)N)NC(=O)[C@H](CCCNC(=N)N)NC(=O)[C@H](CC(N)=O)NC(=O)[C@@H]1CCCN1C(=O)[C@H](Cc1ccccc1)NC(=O)[C@H](Cc1c[nH]c2ccccc12)NC(=O)[C@@H](NC(=O)[C@H](CCCCN)NC(=O)[C@@H](NC(=O)[C@H](CCC(N)=O)NC(=O)[C@H](CCCNC(=N)N)NC(=O)[C@H](CC(C)C)NC(=O)[C@H](C)NC(=O)[C@H](CCCCN)NC(=O)[C@H](Cc1ccccc1)NC(=O)[C@H](CO)NC(=O)[C@@H](NC(=O)[C@H](Cc1cnc[nH]1)NC(=O)[C@H](Cc1c[nH]c2ccccc12)NC(=O)[C@H](C)NC(=O)[C@H](Cc1ccc(O)cc1)NC(=O)[C@@H](NC(=O)[C@H](CC(C)C)NC(C)=O)[C@@H](C)O)[C@@H](C)O)[C@@H](C)CC)[C@@H](C)CC)C(=O)N[C@@H](CCCCN)C(=O)N[C@@H](Cc1c[nH]c2ccccc12)C(=O)N[C@@H](CCCCN)C(=O)N[C@@H](CCCCN)C(=O)O` (Ac-LTYAWHTSFKALRQIKIWFPNRR[Nle]KWKK-OH), the figure is over 15 µM; as for `CCCCCCCCCCCCCCCC(=O)NCCCC[C@H](NC(=O)[C@H](CCCNC(=N)N)NC(=O)[C@H](CC(C)C)NC(=O)[C@H](CCSC)NC(=O)[C@@H](NC(=O)[C@H](CCC(=O)O)NC(=O)[C@H](CC(N)=O)NC(=O)[C@@H](NC(=O)[C@H](CCCCN)NC(=O)[C@H](CO)NC(=O)[C@H](C)NC(=O)[C@H](C)NC(=O)[C@H](CCCCN)NC(=O)[C@H](CCC(=O)O)NC(=O)[C@H](CO)NC(=O)[C@H](CC(C)C)NC(=O)[C@H](CC(C)C)NC(=O)CNC(=O)[C@@H]1CCCN1C(=O)[C@H](Cc1c[nH]cn1)NC(=O)[C@H](CC(N)=O)NC(=O)[C@H](CO)NC(=O)[C@H](CCCCN)NC(=O)[C@@H](NC(=O)[C@H](CO)NC(=O)[C@H](Cc1ccccc1)NC(=O)[C@H](CC(C)C)NC(=O)[C@@H](NC(=O)[C@H](CCSC)NC(=O)[C@@H](NC(=O)CNC(=O)[C@H](CCCNC(=N)N)NC(C)=O)C(C)C)[C@@H](C)O)[C@@H](C)CC)[C@@H](C)CC)[C@@H](C)O)C(=O)O` (Ac-RGVMTLFSIKSNHPGLLSEKAASKINETMLRK(Palmitoyl)-OH), 0.9 µM. Under `CCCCCCCCCCCCCCCC(=O)NCCCC[C@H](NC(=O)[C@H](Cc1ccc(O)cc1)NC(=O)[C@H](CO)NC(=O)[C@@H](NC(=O)[C@H](CCCCN)NC(=O)CNC(=O)[C@H](CO)NC(=O)[C@H](CC(C)C)NC(=O)[C@@H]1CCCN1C(=O)[C@H](CCC(N)=O)NC(=O)[C@H](Cc1ccc(O)cc1)NC(=O)[C@@H](NC(=O)[C@@H](NC(=O)CNC(=O)[C@H](CC(C)C)NC(=O)[C@H](C)NC(=O)[C@H](CCCCN)NC(=O)[C@H](Cc1ccccc1)NC(=O)[C@H](CO)NC(=O)[C@@H](NC(=O)[C@H](Cc1cnc[nH]1)NC(=O)[C@H](Cc1c[nH]c2ccccc12)NC(=O)[C@H](C)NC(=O)[C@H](Cc1ccc(O)cc1)NC(C)=O)[C@@H](C)O)[C@@H](C)O)[C@@H](C)O)[C@@H](C)O)C(=O)O` (Ac-YAWHTSFKALGTTYQPLSGKTSYK(Palmitoyl)-OH) stands 1 µM; under `CCCC[C@H](NC(=O)[C@H](CCCNC(=N)N)NC(=O)[C@H](CCCNC(=N)N)NC(=O)[C@H](CC(N)=O)NC(=O)[C@@H]1CCCN1C(=O)[C@H](Cc1ccccc1)NC(=O)[C@H](Cc1c[nH]c2ccccc12)NC(=O)[C@@H](NC(=O)[C@H](CCCCN)NC(=O)[C@@H](NC(=O)[C@H](CCC(N)=O)NC(=O)[C@@H](N)CCCNC(=N)N)[C@@H](C)CC)[C@@H](C)CC)C(=O)N[C@@H](CCCCN)C(=O)N[C@@H](Cc1c[nH]c2ccccc12)C(=O)N[C@@H](CCCCN)C(=O)N[C@@H](CCCCN)C(=O)N[C@@H](CC(C)C)C(=O)N[C@H](C(=O)N[C@@H](Cc1ccc(O)cc1)C(=O)N[C@@H](C)C(=O)N[C@@H](Cc1c[nH]c2ccccc12)C(=O)N[C@@H](Cc1cnc[nH]1)C(=O)N[C@H](C(=O)N[C@@H](CO)C(=O)N[C@@H](Cc1ccccc1)C(=O)N[C@@H](CCCCN)C(=O)N[C@@H](C)C(=O)N[C@@H](CC(C)C)C(=O)O)[C@@H](C)O)[C@@H](C)O` (H-RQIKIWFPNRR[Nle]KWKKLTYAWHTSFKAL-OH), over 15 µM; under `CCCCCCCCCCCCCC(=O)N[C@@H](CC(C)C)C(=O)N[C@H](C(=O)N[C@@H](Cc1ccc(O)cc1)C(=O)N[C@@H](C)C(=O)N[C@@H](Cc1c[nH]c2ccccc12)C(=O)N[C@@H](Cc1cnc[nH]1)C(=O)N[C@H](C(=O)N[C@@H](CO)C(=O)N[C@@H](Cc1ccccc1)C(=O)N[C@@H](CCCCN)C(=O)N[C@@H](C)C(=O)N[C@@H](CC(C)C)C(=O)O)[C@@H](C)O)[C@@H](C)O` (Myristoyl-LTYAWHTSFKAL-OH), 0.2 µM. Consider `CCCCCCCCCCCCCCCC(=O)N[C@@H](CC(C)C)C(=O)N[C@@H](Cc1ccccc1)C(=O)N[C@@H](CO)C(=O)N[C@H](C(=O)N[C@@H](CCCCN)C(=O)N[C@@H](CO)C(=O)N[C@@H](CC(N)=O)C(=O)N[C@@H](Cc1c[nH]cn1)C(=O)N1CCC[C@H]1C(=O)NCC(=O)N[C@@H](CC(C)C)C(=O)N[C@@H](CC(C)C)C(=O)N[C@@H](CO)C(=O)N[C@@H](CCC(=O)O)C(=O)N[C@@H](CCCCN)C(=O)N[C@@H](C)C(=O)N[C@@H](C)C(=O)N[C@@H](CO)C(=O)N[C@@H](CCCCN)C(=O)N[C@H](C(=O)N[C@@H](CC(N)=O)C(=O)N[C@@H](CCC(=O)O)C(=O)N[C@H](C(=O)N[C@@H](CCSC)C(=O)N[C@@H](CC(C)C)C(=O)N[C@@H](CCCNC(=N)N)C(=O)O)[C@@H](C)O)[C@@H](C)CC)[C@@H](C)CC` (Palmitoyl-LFSIKSNHPGLLSEKAASKINETMLR-OH), for which inhibition was half-maximal at 1.5 µM (IC50). Molecule `CCCCCCCCCCCCCCCC(=O)N[C@@H](CC(C)C)C(=O)N[C@H](C(=O)N[C@@H](Cc1ccc(O)cc1)C(=O)N[C@@H](C)C(=O)N[C@@H](Cc1c[nH]c2ccccc12)C(=O)N[C@@H](Cc1cnc[nH]1)C(=O)N[C@H](C(=O)N[C@@H](CO)C(=O)N[C@@H](Cc1ccccc1)C(=O)N[C@@H](CCCCN)C(=O)O)[C@@H](C)O)[C@@H](C)O` (Palmitoyl-LTYAWHTSFK-OH) registered an IC50 of 0.06 µM. Under `CCCCCCCCCCCCCCCC(=O)N[C@@H](CC(C)C)C(=O)N[C@H](C(=O)N[C@@H](Cc1ccc(O)cc1)C(=O)N[C@@H](C)C(=O)N[C@@H](Cc1c[nH]c2ccccc12)C(=O)N[C@@H](Cc1cnc[nH]1)C(=O)N[C@H](C(=O)N[C@@H](CO)C(=O)N[C@@H](Cc1ccccc1)C(=O)N[C@@H](CCCCN)C(=O)N[C@@H](C)C(=O)O)[C@@H](C)O)[C@@H](C)O` (Palmitoyl-LTYAWHTSFKA-OH) stands 0.09 µM; under `CCCCCCCCCCCCCCCC(=O)N[C@@H](CC(C)C)C(=O)N[C@H](C(=O)N[C@@H](Cc1ccc(O)cc1)C(=O)N[C@@H](C)C(=O)N[C@@H](Cc1c[nH]c2ccccc12)C(=O)N[C@@H](Cc1cnc[nH]1)C(=O)N[C@H](C(=O)N[C@@H](CO)C(=O)N[C@@H](Cc1ccccc1)C(=O)N[C@@H](CCCCN)C(=O)N[C@@H](C)C(=O)N[C@@H](CC(C)C)C(=O)O)[C@@H](C)O)[C@@H](C)O` (Palmitoyl-LTYAWHTSFKAL-OH), 0.08 µM.
